Values after ≈ are worked out from the molar mass of the structure shown.
How the values were obtained:
Staphylococcus aureus [1] = test: In vitro antimicrobial activity against aerobic bacteria Staphylococcus aureus V135; assay type: functional
Rattus norvegicus [2] = test: Peripheral plasma levels in rats after oral administration of 100 mg/kg dose for 0.25 hr; assay type: functional, organism-based; parameters: dose 100 mg/kg
How it was run: (§1)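 Rats received 100 mg/kg orally and were sampled for peripheral plasma. Concentrations were measured by Micrococcus luteus agar-diffusion microbiological assay in Antibiotic Medium 1, with zone sizes converted using the standard curve for the appropriate compound. Each value is the average of three rats per time point.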

Streptococcus [3] = test: In vitro antimicrobial activity against aerobic bacteria Streptococcus D 9960; assay type: functional
Eikenella corrodens = test: In vitro antimicrobial activity against anaerobic bacteria bacteroides corrodens 1874; assay type: functional
Rattus norvegicus [4] = test: Peripheral plasma levels in rats after oral administration of 100 mg/kg dose for 1 hr; assay type: functional, organism-based; parameters: dose 100 mg/kg; how it was run: as §1
Staphylococcus aureus [5] = test: In vitro antimicrobial activity against aerobic bacteria Staphylococcus aureus X400; assay type: functional
Mus musculus [6] = test: Peripheral plasma levels in mice after oral administration of 50 mg/kg dose for 0.5 hr; assay type: functional, organism-based; parameters: dose 50 mg/kg
How it was run: (§2)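 Mice were given the compound orally and sampled for peripheral plasma at each time point. Plasma was assayed microbiologically against Micrococcus luteus seeded in Antibiotic Medium 1. Inhibition zone sizes were read, and concentrations were calculated from each compound's own standard curve. Each value is the mean of five mice per time point.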

Staphylococcus aureus [7] = test: In vivo effective dose against experimental infections in mice Staphylococcus aureus X1 when administered sc; assay type: functional
[8] = In vitro antimicrobial activity against anaerobic bacteria peptostreptococcus intermedius 1264; assay type: functional
Streptococcus pneumoniae [9] = test: In vitro antimicrobial activity against aerobic bacteria Streptococcus pneumoniae B1-438; assay type: functional, streptococcus pneum
[10] = test system: Staphylococcus epidermidis; test: In vitro antimicrobial activity against aerobic bacteria Streptococcus epi 270; assay type: functional
Rattus norvegicus [11] = test: Peripheral plasma levels in rats after oral administration of 100 mg/kg dose for 0.5 hr; assay type: functional, organism-based; parameters: dose 100 mg/kg; how it was run: as §1
[12] = test system: Staphylococcus epidermidis; test: In vitro antimicrobial activity against aerobic bacteria Streptococcus epi 222; assay type: functional
Mus musculus [13] = test: Peripheral plasma levels in mice after oral administration of 100 mg/kg dose for 1 hr; assay type: functional, organism-based; parameters: dose 100 mg/kg; how it was run: as §2
Streptococcus pyogenes [14] = test: In vivo effective dose against experimental infections in rodent caused by Streptococcus pyogenes C203 when administered sc; assay type: functional
Collinsella aerofaciens = test: In vitro antimicrobial activity against anaerobic bacteria eubacterium aerofaciens 1235; assay type: functional
Mus musculus [15] = test: Peripheral plasma levels in mice after oral administration of 50 mg/kg dose for 4 hr; assay type: functional, organism-based; parameters: dose 50 mg/kg; how it was run: as §2
Mus musculus [16] = test: Peripheral plasma levels in mice after oral administration of 100 mg/kg dose for 2 hr; assay type: functional, organism-based; parameters: dose 100 mg/kg; how it was run: as §2
Mus musculus [17] = test: Peripheral plasma levels in mice after oral administration of 50 mg/kg dose for 0.25 hr; assay type: functional, organism-based; parameters: dose 50 mg/kg; how it was run: as §2
Clostridium septicum = test: In vitro antimicrobial activity against anaerobic bacteria clostridium septicum 1128; assay type: functional
[18] = test system: Bacteroides thetaiotaomicron; test: In vitro antimicrobial activity against anaerobic bacteria bacteroides thetaiotaomicron 1438; assay type: functional
Rattus norvegicus [19] = test: Peripheral plasma levels in rats after oral administration of 100 mg/kg dose for 4 hr; assay type: functional, organism-based; parameters: dose 100 mg/kg; how it was run: as §1
Streptococcus pneumoniae [20] = test: In vitro antimicrobial activity against Streptococcus pneumoniae; assay type: functional
Streptococcus [21] = test: In vitro antimicrobial activity against aerobic bacteria Streptococcus D 8043; assay type: functional
Staphylococcus aureus [22] = test: In vitro antimicrobial activity against Staphylococcus aureus X1; assay type: functional
Streptococcus [23] = test: In vitro antimicrobial activity against aerobic bacteria Streptococcus G Kruder; assay type: functional; conditions: Streptococcus; read-out: MIC
Streptococcus pyogenes [24] = test: In vitro antimicrobial activity against Streptococcus pyogenes C203; assay type: functional
Streptococcus [25] = test: In vitro antimicrobial activity against aerobic bacteria Streptococcus C 24; assay type: functional
Staphylococcus aureus [26] = test: In vitro antimicrobial activity against aerobic bacteria Staphylococcus aureus 513E; assay type: functional
Streptococcus pyogenes [27] = test: In vivo effective dose against experimental infections in rodent caused by Streptococcus pyogenes C203 when administered orally; assay type: functional; conditions: po
[28] = test system: Fusobacterium necrophorum; test: In vitro antimicrobial activity against anaerobic bacteria usobacterium necrophorum 6054A; assay type: functional
[29] = test system: Peptostreptococcus anaerobius; test: In vitro antimicrobial activity against anaerobic bacteria eubacterium peptostreptococcus anaerobius 1428,; assay type: functional
[30] = test system: Prevotella melaninogenica; test: In vitro antimicrobial activity against anaerobic bacteria bacteroides melaninogenicus 1856,; assay type: functional
Mus musculus [31] = test: Peripheral plasma levels in mice after oral administration of 50 mg/kg dose for 1 hr; assay type: functional, organism-based; parameters: dose 50 mg/kg; how it was run: as §2
Rattus norvegicus [32] = test: Peripheral plasma levels in rats after oral administration of 100 mg/kg dose for 2 hr; assay type: functional, organism-based; parameters: dose 100 mg/kg; how it was run: as §1
Enterococcus faecium = test: In vitro antimicrobial activity against Streptococcus faecium X66; assay type: functional, streptococcus fae-cium
Streptococcus viridans = test: In vitro antimicrobial activity against aerobic bacteria Streptococcus viridans 9943; assay type: functional
Staphylococcus aureus [33] = test: In vitro antimicrobial activity against aerobic bacteria Staphylococcus aureus V41; assay type: functional
Haemophilus influenzae [34] = test: In vitro antimicrobial activity against Haemophilus influenzae.; assay type: functional
Bacteroides fragilis [35] = test: In vitro antimicrobial activity against anaerobic bacteria bacteroides fragilis 1877; assay type: functional
Haemophilus influenzae [36] = test: In vitro antimicrobial activity against aerobic bacteria Haemophilus influenzae MX366,; assay type: functional
Mus musculus [37] = test: Peripheral plasma levels in mice after oral administration of 50 mg/kg dose for 2 hr; assay type: functional, organism-based; parameters: dose 50 mg/kg; how it was run: as §2
Clostridium perfringens = test: In vitro antimicrobial activity against anaerobic bacteria clostridium perfringens 81,; assay type: functional
Streptococcus sanguinis = test: In vitro antimicrobial activity against aerobic bacteria Streptococcus sanguis MX132; assay type: functional
Clostridioides difficile = test: In vitro antimicrobial activity against anaerobic bacteria Clostridium difficile 2994; assay type: functional
Anaerococcus prevotii = test: In vitro antimicrobial activity against anaerobic bacteria peptococcus prevoti 1281; assay type: functional
Phocaeicola vulgatus = test: In vitro antimicrobial activity against anaerobic bacteria bacteroides vulgatus 1211; assay type: functional
Staphylococcus aureus [38] = test: In vivo effective dose against experimental infections in mice Staphylococcus aureus X1 when administered orally; assay type: functional; conditions: po
Streptococcus pneumoniae [39] = test: In vivo effective dose against experimental infections in mice Strep. pneumoniae park when administered orally; assay type: functional; conditions: po
Mus musculus [40] = test: Peripheral plasma levels in mice after oral administration of 100 mg/kg dose for 0.25 hr; assay type: functional, organism-based; parameters: dose 100 mg/kg; how it was run: as §2
Streptococcus pneumoniae [41] = test: In vivo effective dose against experimental infections in mice Strep. pneumoniae park when administered sc; assay type: functional
Streptococcus [42] = test: In vitro antimicrobial activity against aerobic bacteria Streptococcus D 2041; assay type: functional
Haemophilus influenzae [43] = test: In vitro antimicrobial activity against aerobic bacteria Haemophilus influenzae 76; assay type: functional
[44] = test system: Staphylococcus epidermidis; test: In vitro antimicrobial activity against Staphylococcus epidermidis EPI1; assay type: functional
Streptococcus [45] = test: In vitro antimicrobial activity against aerobic bacteria Streptococcus B 5; assay type: functional
Bacteroides fragilis [46] = test: In vitro antimicrobial activity against anaerobic bacteria bacteroides fragilis 1936B,; assay type: functional
Bacteroides fragilis [47] = test: In vitro antimicrobial activity against anaerobic bacteria bacteroides fragilis 111; assay type: functional
Chlamydia trachomatis = test: In vitro antimicrobial activity against chlamydia trachomatis.; assay type: functional
Streptococcus [48] = test: In vitro antimicrobial activity against aerobic bacteria Streptococcus B 8; assay type: functional
Mus musculus [49] = test: Peripheral plasma levels in mice after oral administration of 100 mg/kg dose for 4 hr; assay type: functional, organism-based; parameters: dose 100 mg/kg; how it was run: as §2
Mus musculus [50] = test: Peripheral plasma levels in mice after oral administration of 100 mg/kg dose for 0.5 hr; assay type: functional, organism-based; parameters: dose 100 mg/kg; how it was run: as §2
Fusobacterium = test: In vitro antimicrobial activity against anaerobic bacteria fusobacterium symbiosum 1470; assay type: functional
[51] = test system: Peptoniphilus asaccharolyticus; test: In vitro antimicrobial activity against anaerobic bacteria peptococcus asaccharolyticus 1302; assay type: functional
Staphylococcus aureus [52] = test: In vitro antimicrobial activity against aerobic bacteria Staphylococcus aureus V140,; assay type: functional
[53] = test system: Prevotella melaninogenica; test: In vitro antimicrobial activity against anaerobic bacteria bacteroides melaninogenicus 2736; assay type: functional
Cutibacterium acnes = test: In vitro antimicrobial activity against anaerobic bacteria propionibacterium acnes 79; assay type: functional
Streptococcus [54] = test: In vitro antimicrobial activity against aerobic bacteria Streptococcus B 14; assay type: functional

For `CC[C@H]1C[C@@H](C)C(=O)/C=C/C(C)=C/[C@H](CO[C@@H]2O[C@H](C)[C@@H](O)[C@@H](OC)[C@H]2OC)[C@@H](CC)OC(=O)C[C@@H](O)[C@H](C)[C@H]1O[C@@H]1O[C@H](C)[C@@H](O)[C@H](N(C)C)[C@H]1O`, the MIC (Staphylococcus aureus [1]) was 0.25 µg/mL (≈ 0.33 µM), the Concentration (Rattus norvegicus [2]) was 4.6 µg/mL and the MIC (Streptococcus [3]) was 16 µg/mL (≈ 21.1 µM). For the same compound, the MIC (Eikenella corrodens) was 4 µg/mL (≈ 5.28 µM), the Concentration (Rattus norvegicus [4]) was 7.2 µg/mL and the MIC (Staphylococcus aureus [5]) was 0.5 µg/mL (≈ 0.66 µM). It also gave a Concentration (Mus musculus [6]) of 0.5 µg/mL, an ED50 (Staphylococcus aureus [7]) of 2.2 mg/kg and an MIC [8] of 4 µg/mL (≈ 5.28 µM). It also gave an MIC (Streptococcus pneumoniae [9]) greater than 128 µg/mL, an MIC [10] greater than 128 µg/mL and a Concentration (Rattus norvegicus [11]) of 7.4 µg/mL. It also gave an MIC [12] of 0.12 µg/mL (≈ 0.158 µM), a Concentration (Mus musculus [13]) of 3.4 µg/mL and an ED50 (Streptococcus pyogenes [14]) of 4.3 mg/kg. For the same compound, the MIC (Collinsella aerofaciens) was 2 µg/mL (≈ 2.64 µM), the Concentration (Mus musculus [15]) was 0.9 µg/mL and the Concentration (Mus musculus [16]) was 2.3 µg/mL. It also gave a Concentration (Mus musculus [17]) of 0.9 µg/mL, an MIC (Clostridium septicum) of less than 0.5 µg/mL and an MIC [18] of 4 µg/mL (≈ 5.28 µM). The Concentration (Rattus norvegicus [19]) was 5.1 µg/mL, the MIC (Streptococcus pneumoniae [20]) was 2 µg/mL (≈ 2.64 µM) and the MIC (Streptococcus [21]) was 8 µg/mL (≈ 10.6 µM). The MIC (Staphylococcus aureus [22]) was 0.25 µg/mL (≈ 0.33 µM), the MIC (Streptococcus [23]) was 64 µg/mL (≈ 84.4 µM) and the MIC (Streptococcus pyogenes [24]) was 0.5 µg/mL (≈ 0.66 µM). It also gave an MIC (Streptococcus [25]) of 0.5 µg/mL (≈ 0.66 µM), an MIC (Staphylococcus aureus [26]) of 0.25 µg/mL (≈ 0.33 µM) and an ED50 (Streptococcus pyogenes [27]) of 7 mg/kg. It also gave an MIC [28] of 8 µg/mL (≈ 10.6 µM), an MIC [29] of less than 0.5 µg/mL and an MIC [30] of 1 µg/mL (≈ 1.32 µM). The Concentration (Mus musculus [31]) was 2 µg/mL, the Concentration (Rattus norvegicus [32]) was 8.7 µg/mL and the MIC (Enterococcus faecium) was 16 µg/mL (≈ 21.1 µM). The MIC (Streptococcus viridans) was greater than 128 µg/mL, the MIC (Staphylococcus aureus [33]) was 0.25 µg/mL (≈ 0.33 µM) and the MIC (Haemophilus influenzae [34]) was 16 µg/mL (≈ 21.1 µM). For the same compound, the MIC (Bacteroides fragilis [35]) was 4 µg/mL (≈ 5.28 µM), the MIC (Haemophilus influenzae [36]) was 16 µg/mL (≈ 21.1 µM) and the Concentration (Mus musculus [37]) was 2.2 µg/mL. For the same compound, the MIC (Clostridium perfringens) was 2 µg/mL (≈ 2.64 µM), the MIC (Streptococcus sanguinis) was 2 µg/mL (≈ 2.64 µM) and the MIC (Clostridioides difficile) was less than 0.5 µg/mL. The MIC (Anaerococcus prevotii) was 2 µg/mL (≈ 2.64 µM), the MIC (Phocaeicola vulgatus) was 2 µg/mL (≈ 2.64 µM) and the ED50 (Staphylococcus aureus [38]) was 10 mg/kg. For the same compound, the ED50 (Streptococcus pneumoniae [39]) was greater than 50 mg/kg, the Concentration (Mus musculus [40]) was 2.6 µg/mL and the ED50 (Streptococcus pneumoniae [41]) was greater than 20 mg/kg. The MIC (Streptococcus [42]) was 8 µg/mL (≈ 10.6 µM), the MIC (Haemophilus influenzae [43]) was 16 µg/mL (≈ 21.1 µM) and the MIC [44] was 0.25 µg/mL (≈ 0.33 µM). For the same compound, the MIC (Streptococcus [45]) was 8 µg/mL (≈ 10.6 µM), the MIC (Bacteroides fragilis [46]) was 4 µg/mL (≈ 5.28 µM) and the MIC (Bacteroides fragilis [47]) was 4 µg/mL (≈ 5.28 µM). The MIC (Chlamydia trachomatis) was 0.5 µg/mL (≈ 0.66 µM), the MIC (Streptococcus [48]) was 8 µg/mL (≈ 10.6 µM) and the Concentration (Mus musculus [49]) was 0.8 µg/mL. It also gave a Concentration (Mus musculus [50]) of 4.5 µg/mL, an MIC (Fusobacterium) of 2 µg/mL (≈ 2.64 µM) and an MIC [51] of 2 µg/mL (≈ 2.64 µM). It also gave an MIC (Staphylococcus aureus [52]) of 0.5 µg/mL (≈ 0.66 µM), an MIC [53] of 4 µg/mL (≈ 5.28 µM) and an MIC (Cutibacterium acnes) of 8 µg/mL (≈ 10.6 µM). The MIC (Streptococcus [54]) was 16 µg/mL (≈ 21.1 µM).
